This is an account of results in PubChem BioAssay.

Structures are written as SMILES. The source made the active and inactive calls.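 How the source made its calls, unless noted: active means potentiation averaged over duplicate wells exceeding buffer-only control mean by more than 3 SD; inactive means the rest.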

A short description of assay [1]: nonspecific flux increase, KCNQ1-free cells – parental CHO cells, counter-screen for KCNQ1 potentiator project (AID 493006;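 active means duplicate-averaged activation above buffer control mean plus 5 SD of those controls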). The following applies: parental CHO-K1 cells, FluxOR thallium flux, at 10 µM; active compounds read high. The method, boiled down:
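Assay system: Untransfected host CHO-K1 cells with FluxOR thallium dye | Probe or stimulus: Potassium/thallium depolarization pulse | Schedule: Overnight 37 °C plating, 90 min RT dye, 20 min compound | Detection: Kinetic thallium-flux fluorescence | Read-out: Max-minus-min fluorescence over baseline, percent of buffer-to-R-L3 span | Benchmarks: Low control buffer, high control R-L3 activator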

Assay [2] addresses Potassium voltage-gated channel subfamily KQT member 1 (Homo sapiens) (UniProt P51787). As to the kind of experiment: enhancement of KCNQ1 channel thallium flux – FluxOR thallium flux, CHO cells, duplicates, confirmation (AID 493007).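 On outcome: cells depolarized by a potassium plus thallium sulfate stimulus after compound.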 The settings on record: KCNQ1 cell line, FluxOR thallium flux fluorescence, at 10 µM; active compounds read high, % of reference activator effect, buffer zero. The method, boiled down: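 Material: KCNQ1-expressing CHO cell line; Incubation: FluxOR dye loading 90 min, compound exposure 20 min, room temperature; Detection: FluxOR Tl+ flux fluorescence, 10 s baseline plus 110 s recording; Read-out: percent activation between buffer and R-L3 responses; Control set: buffer-only wells as 0% and R-L3 activator as 100%; Replication: duplicate wells per compound.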

Assay [3] concerns the target Potassium voltage-gated channel subfamily KQT member 2 (Rattus norvegicus) (UniProt O88943). As to the kind of experiment: KCNQ2 thallium flux enhancement – KCNQ2-CHO-K1 cells, selectivity assay for KCNQ1 potentiator project (AID 493009;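 active means mean duplicate potentiation above the buffer control mean plus 5 SD of buffer wells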;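 further: assay conditions were tuned for KCNQ1 rather than KCNQ2 modulators; signal is max minus min fluorescence divided by baseline after thallium stimulus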). The settings on record: FluxOR thallium flux fluorescence, at 10 µM; active compounds read high, scaled: buffer 0, activator control 100.
Assay [4] has as its target Potassium voltage-gated channel subfamily KQT member 1 (Homo sapiens) (UniProt P51787). As to the kind of experiment: KCNQ1 activators by electrophysiology – IonWorks patch clamp, KCNQ1-CHO cells, orthogonal assay for KCNQ1 potentiator project, confirmation (AID 493184;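 active means current rise at least 3 SD above the untreated control mean in each of two repeat wells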). The settings on record: automated patch clamp current, at 10 µM; active compounds read high. The method, boiled down: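 assay system = KCNQ1-expressing CHO cells | medium = external bath solution at pH 7.4 | probe or stimulus = 2,000 ms depolarization, -90 to +40 mV | compound dosing = 10 µM final, single point | measured by = automated voltage clamp, amphotericin B perforated patch | measure = percent current increase versus pre-compound level | replication = duplicates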

Chain of Potassium voltage-gated channel subfamily KQT member 2 (Rattus norvegicus) (O88943 whole entry, looked up): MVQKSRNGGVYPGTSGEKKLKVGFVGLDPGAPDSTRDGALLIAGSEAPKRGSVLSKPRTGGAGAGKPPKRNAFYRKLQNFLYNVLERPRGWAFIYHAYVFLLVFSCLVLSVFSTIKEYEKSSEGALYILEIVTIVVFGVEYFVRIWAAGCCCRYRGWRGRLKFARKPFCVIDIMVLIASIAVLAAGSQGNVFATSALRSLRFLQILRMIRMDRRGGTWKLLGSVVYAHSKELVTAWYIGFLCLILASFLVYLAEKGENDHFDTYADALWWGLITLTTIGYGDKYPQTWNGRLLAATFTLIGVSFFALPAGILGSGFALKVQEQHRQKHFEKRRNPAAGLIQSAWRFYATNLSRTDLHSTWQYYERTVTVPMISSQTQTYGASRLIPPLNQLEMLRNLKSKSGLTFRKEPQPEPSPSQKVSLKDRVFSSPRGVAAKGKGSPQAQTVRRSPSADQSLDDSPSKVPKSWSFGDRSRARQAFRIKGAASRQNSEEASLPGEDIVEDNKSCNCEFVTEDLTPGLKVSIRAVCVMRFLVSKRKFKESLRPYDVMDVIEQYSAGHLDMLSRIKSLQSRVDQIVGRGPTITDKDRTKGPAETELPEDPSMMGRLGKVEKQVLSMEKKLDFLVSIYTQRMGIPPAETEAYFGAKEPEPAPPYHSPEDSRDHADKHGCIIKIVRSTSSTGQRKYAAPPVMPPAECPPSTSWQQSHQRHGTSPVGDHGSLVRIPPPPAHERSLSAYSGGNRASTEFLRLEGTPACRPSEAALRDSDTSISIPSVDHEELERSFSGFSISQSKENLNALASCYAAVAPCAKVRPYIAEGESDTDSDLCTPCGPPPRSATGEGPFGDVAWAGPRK
Chain of Potassium voltage-gated channel subfamily KQT member 1 (Homo sapiens) (P51787 whole entry, looked up): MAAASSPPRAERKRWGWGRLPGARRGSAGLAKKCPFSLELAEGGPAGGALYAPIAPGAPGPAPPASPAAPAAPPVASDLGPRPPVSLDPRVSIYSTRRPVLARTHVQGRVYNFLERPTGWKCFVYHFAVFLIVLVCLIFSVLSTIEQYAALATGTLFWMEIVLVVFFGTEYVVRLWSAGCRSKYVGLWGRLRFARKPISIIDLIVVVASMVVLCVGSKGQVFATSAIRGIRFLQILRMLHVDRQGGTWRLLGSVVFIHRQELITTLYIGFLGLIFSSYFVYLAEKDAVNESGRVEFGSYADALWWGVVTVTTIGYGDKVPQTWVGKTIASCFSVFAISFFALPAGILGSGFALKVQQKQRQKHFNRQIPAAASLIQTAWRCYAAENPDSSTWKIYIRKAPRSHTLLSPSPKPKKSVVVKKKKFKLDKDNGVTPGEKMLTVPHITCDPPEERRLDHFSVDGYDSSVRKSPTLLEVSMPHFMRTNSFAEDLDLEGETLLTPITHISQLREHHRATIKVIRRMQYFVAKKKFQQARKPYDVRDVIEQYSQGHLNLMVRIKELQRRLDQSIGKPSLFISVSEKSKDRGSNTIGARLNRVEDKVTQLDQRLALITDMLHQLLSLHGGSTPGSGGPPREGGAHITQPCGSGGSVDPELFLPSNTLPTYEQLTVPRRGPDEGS

In the case of `Cc1cccc(-c2n[nH]c(=S)n2/N=C/c2cccs2)c1`, the activation in assay [1] is 138% (active). The values for the potentiation in assay [2] and in assay [3] were 22.5% (active) and 149% (active), respectively. Further, the outcome in assay [4] was inactive.
Take `COc1ccc(NC(=O)Cc2nnc(SCC(=O)c3ccc(F)cc3)n2C)cc1`: the result in assay [1], in assay [2], in assay [3] and in assay [4] was inactive.
For the compound `CCC(CC)C1=NN2C(=N)/C(=C\c3cc(C)n(-c4cccc(C)c4)c3C)C(=O)N=C2S1`, the result in assay [1], in assay [2], in assay [3] and in assay [4] was inactive.
For `COc1ccccc1C(=O)NC(=S)NNC(=O)c1sc2ccccc2c1Cl`, in assay [1], the activation is 358% (active). Besides, the potentiation in assay [2] was 187% (active); in assay [3], 361% (active). Further, the outcome in assay [4] was inactive.
Take `CCOc1ccc(NC(=O)Cn2sc3nc(C)cc(C)c3c2=O)cc1`: the activation in assay [1] is 142% (active). Moreover, the outcome in assay [2], in assay [3] and in assay [4] was inactive.
Regarding `O=C(NC(=S)NC1CCCCC1)c1ccc(Cl)cc1`, the activation in assay [1] was 202% (active). Also, the potentiation is 262% (active) in assay [2] and 390% (active) in assay [3]. In assay [4], the outcome was inactive.
Consider `Cc1cccc(C(=O)NNC(=O)C(=O)NC(C)(C)C)c1`, for which the activation in assay [1] was 159% (active). Moreover, the potentiation in assay [2] is 30.5% (active); in assay [3], 146% (active). The outcome in assay [4] was inactive.
As to `O=C(NC(=S)Nc1ccccn1)c1cc(-c2ccccc2)nc2ccccc12`, the result in assay [1], in assay [3] and in assay [4] was inactive. Besides, in assay [2], the potentiation is 18% (active).
With `COc1cccc(OC)c1C(=O)Nc1cccc(-c2ccc3nncn3n2)c1`, the outcome in assay [1], in assay [2], in assay [3] and in assay [4] was inactive.
As to `O=C(COc1ccccc1)N1CCN(S(=O)(=O)c2cccs2)CC1`, the outcome in assay [1], in assay [2], in assay [3] and in assay [4] was inactive.
As for `Cc1nc(NCCc2cnc[nH]2)c2oc3ccccc3c2n1`, the outcome in assay [1], in assay [2], in assay [3] and in assay [4] was inactive.
As for `O=C(NC(=S)Nc1ccccc1N1CCCC1)c1cccc(F)c1`, the outcome in assay [1] and in assay [4] was inactive. Moreover, the potentiation in assay [2] is 37% (active); in assay [3], 144% (active).
With `CC(C)N(Cc1ccccc1)C(=S)NC(=O)C1(C)CC1(Cl)Cl` (configuration not stated), in assay [1], the activation was 357% (active). Moreover, the potentiation in assay [2] was 138% (active); in assay [3], 354% (active). In addition, in assay [4], the result was inactive.
As for `O=C(Nc1cc(=O)[nH]c(=O)[nH]1)c1cccc(Br)c1`, the result in assay [1], in assay [2], in assay [3] and in assay [4] was inactive.
On to `COc1cccc(C=NCC(C)N=Cc2cccc(OC)c2O)c1O` (configuration not stated), for which the outcome in assay [1], in assay [2], in assay [3] and in assay [4] was inactive.
As to `O=C(NC(=S)N(CCc1ccccc1)CCc1ccccc1)c1ccco1`, the activation in assay [1] was 408% (active). Moreover, the potentiation in assay [2] was 364% (active); in assay [3] it was 560% (active). The outcome in assay [4] was inactive.
As for `CC(C)CC(=O)O/N=C1\C(=O)N(c2ccccc2)c2ccccc21`, the outcome in assay [1], in assay [2], in assay [3] and in assay [4] was inactive.
Take `O=C(CC1C(=O)NCCN1Cc1cccc(F)c1)NCCCN1CCCC1=O` (configuration not stated): the outcome in assay [1], in assay [2], in assay [3] and in assay [4] was inactive.
For `COC(=O)c1sc(NC(=S)NC(=O)c2ccccc2F)nc1C`, the result in assay [1], in assay [2], in assay [3] and in assay [4] was inactive.
For `C=CCOc1c(Br)cc(/C=N/Nc2ccc(C(=O)O)cc2)cc1OCC`, the outcome in assay [1], in assay [2], in assay [3] and in assay [4] was inactive.
As for `CCC(O)(CC)C(=O)NN(C(=O)CCl)c1ccccc1`, the outcome in assay [1], in assay [2], in assay [3] and in assay [4] was inactive.
As for `CCOC(=O)C1(CCCc2ccccc2)CCN(Cc2cnc(C)s2)CC1`, the outcome in assay [1], in assay [2], in assay [3] and in assay [4] was inactive.
As to `CO/N=C/CC(=O)Nc1ccc(F)cc1F`, the outcome in assay [1], in assay [2], in assay [3] and in assay [4] was inactive.
Take `Oc1c(Br)cc(Br)cc1C=Nc1cccc2ncccc12`: in assay [1], the activation was 166% (active). For the same compound, the outcome in assay [2], in assay [3] and in assay [4] was inactive.
Consider `S=c1[nH]c(-c2ccccc2)cs1`, for which, in assay [1], the activation was 380% (active). The potentiation in assay [2] is 184% (active); in assay [3] it was 464% (active). Moreover, in assay [4], the outcome was inactive.
With `COc1ccc(C)cc1-n1c(C)cc(C=O)c1C`, the result in assay [1] and in assay [4] was inactive. Also, the potentiation in assay [2] was 44% (active); in assay [3], 153% (active).
Consider `O=C(NC(=S)N1CCCc2ccccc21)c1ccccc1`, for which the outcome in assay [1], in assay [2] and in assay [4] was inactive. Besides, the potentiation in assay [3] is 148% (active).
On to `CC(=O)c1c(C)[nH]c(C(=O)OCc2nc3ccsc3c(=O)[nH]2)c1C`, for which the outcome in assay [1], in assay [2], in assay [3] and in assay [4] was inactive.
For the compound `CCCc1c(C)[nH]c2ccc(NC(C)=O)cc2c1=O`, the result in assay [1], in assay [2], in assay [3] and in assay [4] was inactive.
Consider `COc1cccc(Oc2cnc(N)nc2-c2ccc(OC)cc2O)c1`, for which the result in assay [1], in assay [2], in assay [3] and in assay [4] was inactive.
In the case of `Cc1cc(C)n(CC(=O)N2CCCC(N3CCN(c4ccccc4C)CC3)C2)n1` (configuration not stated), the activation in assay [1] is 174% (active). The potentiation was 79% (active) in assay [2] and 206% (active) in assay [3]. Further, the outcome in assay [4] was inactive.
For `Cc1cccc(C(=O)NC(=S)N2CCc3ccccc3C2)c1`, in that order: 197% (active), 99% (active), 256% (active) and “inactive”.
For `CC(C)c1ccc(/C=N/n2c(COc3ccccc3)n[nH]c2=S)cc1`, in that order: 190% (active), 512% (active), 503% (active) and “inactive”.
